Calls of active or inactive are those of the source. The rule behind the calls is not given here.
How the values were obtained:
[1] = target: Mu-type opioid receptor (Homo sapiens) (UniProt P35372); experiment: Antagonist activity at human mu opioid receptor expressed in CHO cells by [35S]GTP-gamma-S assay; assay type: functional, cell-based
[2] = Selectivity for antagonist activity at human mu opioid receptor to kappa opioid receptor expressed in CHO cells by [35S]GTP-gamma-S assay; assay type: functional
[3] = target: Kappa-type opioid receptor (Homo sapiens) (UniProt P41145); experiment: Antagonist activity at human kappa opioid receptor expressed in CHO cells by [35S]GTP-gamma-S assay; assay type: functional, cell-based
Procedure, shortened: (§1)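 Ke from rightward shift of the agonist concentration–response curve (DAMGO μ, DPDPE δ, U69,593 κ) by one fixed concentration of test compound; membranes from stably transfected CHO cells, 0.1 nM [35S]GTPγS, 10 μM GDP, 50 mM HEPES pH 7.4, 1 h room temperature, duplicates, filtration then scintillation counting; EC50s by three-parameter logistic fit, Ke = [L]/[(A′/A) − 1].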

[4] = Selectivity for antagonist activity at human delta opioid receptor to kappa opioid receptor expressed in CHO cells by [35S]GTP-gamma-S assay; assay type: functional
[5] = target: T1, Delta-type opioid receptor (Homo sapiens, UniProt P41143); experiment: Antagonist activity at human delta opioid receptor expressed in CHO cells by [35S]GTPgammaS assay; assay type: functional, cell-based; procedure, shortened: as §1
[6] = Agonist activity at opioid receptor relative to U69,593; assay type: functional
[7] = target: Mu-type opioid receptor (Homo sapiens) (UniProt P35372); experiment: Intrinsic activity at human […] mu receptor expressed in CHO cells upto 10 uM by [35S]GTP-gamma-S assay; assay type: functional, cell-based
Procedure, shortened: (§2)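 Screened at 10 μM for agonist or inverse-agonist activity on CHO membrane homogenates expressing human δ, κ or μ receptor; 0.1 nM [35S]GTPγS, 1 μM GDP, 50 mM HEPES pH 7.4, 1 h room temperature, duplicates; bound label separated by vacuum filtration over GF-B, scintillation counted, normalized to vehicle basal binding; subtype-selective agonist run as positive control.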

[8] = target: Kappa-type opioid receptor (Homo sapiens) (UniProt P41145); experiment: Intrinsic activity at human kappa opioid receptor expressed in CHO cells upto 10 uM by [35S]GTP-gamma-S assay; assay type: functional, cell-based; procedure, shortened: as §2
[9] = target: T1, Delta-type opioid receptor; experiment: Intrinsic activity at human delta opioid receptor expressed in CHO cells upto 10 uM by [35S]GTP-gamma-S assay; assay type: functional, cell-based; procedure, shortened: as §2
[10] = target: T1, Delta-type opioid receptor; experiment: Binding affinity to delta opioid receptor
[11] = Binding affinity to opiate receptor

T1 sequence (P41143 whole entry): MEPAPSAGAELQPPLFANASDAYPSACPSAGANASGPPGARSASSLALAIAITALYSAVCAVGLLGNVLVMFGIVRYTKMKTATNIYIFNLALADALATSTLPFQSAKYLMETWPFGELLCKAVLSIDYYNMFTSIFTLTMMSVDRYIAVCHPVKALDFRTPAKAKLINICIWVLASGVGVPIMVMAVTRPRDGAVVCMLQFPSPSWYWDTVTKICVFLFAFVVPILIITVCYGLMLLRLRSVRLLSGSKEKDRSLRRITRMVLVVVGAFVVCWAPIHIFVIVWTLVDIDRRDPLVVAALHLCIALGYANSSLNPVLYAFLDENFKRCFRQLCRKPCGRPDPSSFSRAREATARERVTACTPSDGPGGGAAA
Kappa-type opioid receptor (Homo sapiens), sequence (P41145 whole entry): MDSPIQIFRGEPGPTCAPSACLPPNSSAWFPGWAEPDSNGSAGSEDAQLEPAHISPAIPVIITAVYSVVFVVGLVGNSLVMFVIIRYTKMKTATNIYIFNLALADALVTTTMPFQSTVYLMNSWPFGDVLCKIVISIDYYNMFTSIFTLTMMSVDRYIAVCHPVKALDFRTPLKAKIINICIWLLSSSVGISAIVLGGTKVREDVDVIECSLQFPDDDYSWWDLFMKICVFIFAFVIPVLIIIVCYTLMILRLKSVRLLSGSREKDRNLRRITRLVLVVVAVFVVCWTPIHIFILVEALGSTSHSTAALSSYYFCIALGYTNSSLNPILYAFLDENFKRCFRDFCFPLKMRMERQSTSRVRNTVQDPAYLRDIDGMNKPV
Mu-type opioid receptor (Homo sapiens), sequence (P35372 whole entry): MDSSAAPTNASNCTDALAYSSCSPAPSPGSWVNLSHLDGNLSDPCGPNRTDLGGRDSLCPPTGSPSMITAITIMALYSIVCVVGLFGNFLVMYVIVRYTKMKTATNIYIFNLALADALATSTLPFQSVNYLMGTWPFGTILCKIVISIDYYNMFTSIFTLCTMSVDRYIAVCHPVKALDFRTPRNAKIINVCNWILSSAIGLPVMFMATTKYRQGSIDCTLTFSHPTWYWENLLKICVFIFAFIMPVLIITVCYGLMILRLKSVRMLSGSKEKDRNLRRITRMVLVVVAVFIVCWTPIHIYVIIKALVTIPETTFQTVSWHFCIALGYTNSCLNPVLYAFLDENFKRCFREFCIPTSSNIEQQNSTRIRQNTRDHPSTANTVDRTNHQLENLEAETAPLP

Row | Compound | Ke [1] | Antagonist selectivity ratio [2] | Ke [3] | Ratio Ki [4] | Ke [5] | Intrinsic activity [6] | Intrinsic activity [7] | Intrinsic activity [8] | Intrinsic activity [9] | Emax [6] | Ki [10] | Ratio pKi [2] | Ratio pKi [4] | IC50 [11]
1 | O=c1cc(-c2ccc(O)cc2)oc2cc(O)ccc12 | 480 nM | 0.3 | 1610 nM | 1.3 | 2090 nM | – | – | – | – | – | – | – | – | –
2 | COc1ccc([C@@H]2CC(=O)c3c(O)cc(O)cc3O2)cc1O | > 10000 nM | – | > 10000 nM | – | > 10000 nM | – | – | – | – | – | – | – | – | –
3 | Oc1cc(O)c2c(c1)O[C@H](c1ccc(O)c(O)c1)[C@H](O)C2 | – | – | – | – | – | inactive | – | – | – | – | – | – | – | –
4 | O=C1CC(c2ccc(O)cc2)Oc2ccccc21 (stereo not drawn) [4'-HYDROXY-FLAVANONE] | 590 nM | 1.1 | 550 nM | 6.3 | 3490 nM | – | – | – | – | – | – | – | – | –
5 | Oc1cc(O)c2c(c1)O[C@@H](c1ccc(O)c(O)c1)[C@@H](O)C2 [(+)-EPICATECHIN] | 3020 nM | 0.52 | 5810 nM | 0.37 | 2170 nM | inactive | – | – | – | – | – | – | – | –
6 | O=C1c2c(O)cc(O)cc2O[C@H](c2ccc(O)c(O)c2)[C@H]1O [(+)-TAXIFOLIN] | 3070 nM | 0.93 | 3280 nM | 1.2 | 3820 nM | – | – | – | – | – | – | – | – | –
7 | O=C(O[C@@H]1Cc2c(O)cc(O)cc2O[C@H]1c1ccc(O)c(O)c1)c1cc(O)c(O)c(O)c1 [(-)-CATECHINGALLATE] | 210 nM | 0.95 | 220 nM | 4.3 | 950 nM | – | inactive | inactive | inactive | – | – | – | – | –
8 | Oc1cc(O)c2c(c1)O[C@@H](c1ccc(O)c(O)c1)[C@H](O)C2 [(-)-CATECHIN] | 2400 nM | 0.67 | 3600 nM | 0.49 | 1770 nM | – | – | – | – | 18% | – | – | – | –
9 | O=c1cc(-c2ccc(O)c(-c3c(O)cc(O)c4c(=O)cc(-c5ccc(O)cc5)oc34)c2)oc2cc(O)cc(O)c12 [AMENTOFLAVONE] | > 10000 nM | >20 | 490 nM | 12 | 6000 nM | – | inactive | inactive | inactive | – | 36 nM | – | – | –
10 | O=c1cc(-c2ccc(O)cc2)oc2cc(O)cc(O)c12 [APIGENIN] | 410 nM | 1 | 410 nM | 2.4 | 970 nM | – | inactive | inactive | inactive | – | – | – | – | –
11 | Oc1cc(O)c2c(c1)O[C@H](c1ccc(O)c(O)c1)[C@@H](O)C2 [CIANIDANOL] | > 10000 nM | – | 320 nM | – | 1180 nM | inactive | – | – | – | – | – | >31 | 3.7 | –
12 | O=C(O[C@@H]1Cc2c(O)cc(O)cc2O[C@@H]1c1ccc(O)c(O)c1)c1cc(O)c(O)c(O)c1 [EPICATECHIN GALLATE] | 1500 nM | 0.79 | 1900 nM | 0.89 | 1700 nM | – | inactive | inactive | inactive | – | – | – | – | 36 nM
13 | Oc1cc(O)c2c(c1)O[C@H](c1cc(O)c(O)c(O)c1)[C@H](O)C2 [EPIGALLOCATECHIN] | 300 nM | 1.2 | 250 nM | 8 | 1990 nM | – | inactive | inactive | inactive | – | – | – | – | –
14 | O=c1c(O[C@@H]2O[C@H](CO)[C@H](O)[C@H](O)[C@H]2O)c(-c2ccc(O)c(O)c2)oc2cc(O)cc(O)c12 [HYPEROSIDE] | 390 nM | 1.1 | 340 nM | 27 | 9070 nM | – | – | – | – | – | – | – | – | –
15 | CC(C)[C@@H](CN1CC[C@@](C)(c2cccc(O)c2)[C@@H](C)C1)NC(=O)[C@H]1Cc2ccc(O)cc2CN1 [JDTIC] | – | 1250 | – | 3800 | – | – | – | – | – | – | – | – | – | –
16 | O=C1C[C@@H](c2ccc(O)cc2)Oc2cc(O)cc(O)c21 [NARINGENIN] | 2300 nM | 1.4 | 1700 nM | 2.2 | 3680 nM | – | – | – | – | – | – | – | – | –
17 | Oc1ccc2c3c1O[C@H]1c4[nH]c5c(c4C[C@@]4(O)[C@@H](C2)N(CC2CC2)CC[C@]314)C[C@@]1(O)[C@H]2Cc3ccc(O)c4c3[C@@]1(CCN2CC1CC1)[C@H]5O4 [NORBINALTORPHIMINE] | – | 520 | – | 580 | – | – | – | – | – | – | – | – | – | –
